Structures are written as SMILES. Values after ≈ are worked out from the molar mass of the structure shown.

The subject of series [1] is Human immunodeficiency virus 1. The series can be described thus: Antiviral activity against wild type HIV-1 3B infected in human MT4 cells. The format is functional, organism-based. Conditions: Human immunodeficiency virus 1, 3B; call rule not given here. The method, boiled down: (§1)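 MT4 cells infected with HIV-1 (III_B) or HIV-2 (ROD), run in parallel with stavudine as positive control; antiviral IC50 and cytotoxic CC50 determined, selectivity index derived.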

Series [2] can be described thus: Cytotoxicity against human MT4 cells. The format is cell-based. In short, it runs like this:
as §1

Series [3] is described as follows: Selectivity index, ratio of CC50 for human MT4 cells to IC50 for antiviral activity against HIV-1 IIIB infected in MT4 cells. The series is classed as toxicity, cell-based. Conditions: read-out: Ratio CC50/IC50. In short, it runs like this:
(§2)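 MT4 cells infected with HIV-1 IIIB or HIV-2 ROD and tested in parallel with stavudine (d4T) as positive control. Antiviral IC50 and cytotoxic CC50 were both determined in MT4 cells. Selectivity index is CC50/IC50.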

A short description of series [4]: Selectivity index, ratio of CC50 for human MT4 cells to IC50 for antiviral activity against HIV-2 ROD infected in human MT4 cells. The series is classed as toxicity, cell-based. Conditions: read-out: Ratio CC50/IC50. In short, it runs like this: as §2
Series [5] relates to Human immunodeficiency virus 1. Description: Antiviral activity against wild type HIV-1 3B infected in wild type human C8166 cells. The format is functional, organism-based. Conditions: Human immunodeficiency virus 1, 3B.
Series [6] deals with Human immunodeficiency virus 1. The series can be described thus: Antiviral activity against HIV-1 […] infected in thymidine kinase deficient human C8166 cells. The format is functional, organism-based, 3B.
The next series can be described thus: physchem. Conditions: phosphate buffered saline, pH 7.4.
For series [7], the system named is Human immunodeficiency virus 2. The series can be described thus: Antiviral activity against HIV-2 ROD infected in human MT4 cells. Conditions: Human immunodeficiency virus 2, ISOLATE ROD.
Series [8] deals with Human immunodeficiency virus 1. The series can be described thus: Potency index, ratio of stavudine IC50 to test compound IC50 for antiviral activity against HIV-1 3B infected in human MT4 cells. The format is functional. The method, boiled down: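 MT4 cells infected with HIV-1 (IIIB) or HIV-2 (ROD). Test compounds were assayed alongside stavudine as the positive control, and antiviral IC50 was determined for each. Cytotoxicity (CC50) and selectivity index were determined in the same screen.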

Series [9] deals with Human immunodeficiency virus 1. The series can be described thus: Potency index, ratio of stavudine IC50 to test compound IC50 for antiviral activity against wild type HIV-1 3B infected in wild type human C8166 cells. The series is classed as functional.
The nature of series [10]: Prodrug activation in acetone-d6 and Trizma buffer assessed as carboxypeptidase Y (unknown origin)-mediated (S)-2-((((2S,5R)-5-(5-methyl-2,4-dioxo-3,4-dihydropyrimidin-1(2H)-yl)-2,5-dihydrofuran-2-yl)methoxy)oxidophosphorylamino)propanoate metabolite formation at 5 mg incubated for 7 mins to 2 hrs by 31P NMR analysis. The series is classed as ADME, Homo sapiens. In short, it runs like this:
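Compound dissolved in acetone-d6 with Trizma buffer (pH 7.6), treated with carboxypeptidase Y; ³¹P NMR spectra recorded over time, blank spectrum at 25 °C, conversion of parent diastereoisomer peaks to the intermediate monitored by chemical shift changes.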

Series [11] in a line: Prodrug activation in acetone-d6 and Trizma buffer assessed as carboxypeptidase Y (unknown origin)-mediated 3-(pentafluoro-lambda6-sulfanyl)phenol metabolite formation at 5 mg incubated for 1.25 hrs by 19F NMR analysis. The format is ADME, Homo sapiens.
The subject of series [12] is Human immunodeficiency virus 2. The series can be described thus: Potency index, ratio of stavudine IC50 to test compound IC50 for antiviral activity against HIV-2 ROD infected in human MT4 cells.
Setting [13] is: Human immunodeficiency virus 1, 3B, C8166, read-out: IC50.

For the molecule `COC(=O)[C@H](C)NP(=O)(OC[C@@H]1C=C[C@H](n2cc(C)c(=O)[nH]c2=O)O1)Oc1cccc(C(F)(F)F)c1` (stereo partly specified), the IC50 in series [1] is 41 nM; in series [5] it was 39 nM; in [6], “Not Active”; in [7] it was 49 nM. In series [2], this molecule yielded a CC50 of 66100 nM. Also, the selectivity ratio in [3] stood at 1610; in [4], 1350. Also, the solubility (kinetic) at 2 h in the series “physchem” was > 100 µM.

With `COC(=O)[C@H](C)NP(=O)(OC[C@@H]1C=C[C@H](n2cc(C)c(=O)[nH]c2=O)O1)Oc1ccccc1` (stereo partly specified), the IC50 in [1] was 210 nM; in series [5], 300 nM; in [6] (setting [13]) it was 320 nM; in series [7] it was 270 nM. In addition, the CC50 in series [2] is 251000 nM. Moreover, the selectivity ratio in series [3] came to 1200; in [4], 930.

With `COC(=O)[C@H](C)NP(=O)(OC[C@@H]1C=C[C@H](n2cc(C)c(=O)[nH]c2=O)O1)Oc1cccc(S(F)(F)(F)(F)F)c1` (stereo partly specified), the 50% inhibitory concentration (IC50) in series [1] was 30 nM; in [5], 54 nM; in series [6] (setting [13]), 335 nM; in series [7], 36 nM. Also, the midpoint of cytotoxicity in [2], the CC50, lay at 52600 nM. For the same molecule, the selectivity ratio in series [3] turned out to be 1750; in series [4], 1460. Also, the “Ratio IC50” value in series [8] was >10; in series [9] it was 75; in [12], >10. Besides, the Drug metabolism result in [10] and in series [11] was “Metabolite_Detected” in each case. Besides, the solubility (kinetic) at 2 h in “physchem” is > 100 µM.

`COC(=O)[C@H](C)NP(=O)(OC[C@@H]1C=C[C@H](n2cc(C)c(=O)[nH]c2=O)O1)Oc1ccc(C(F)(F)F)cc1` (stereo partly specified): the IC50 in series [1] was found to be 37 nM; in series [5], 22 nM; in series [6] (setting [13]), 75 nM; in series [7], 47 nM. The molecule further registered a CC50 in series [2] of 42900 nM. Also, the results for the selectivity ratio in series [3] and in series [4] were 1160 and 912, respectively. For the same molecule, the “Ratio IC50” value in series [9] was 180. Moreover, the kinetic solubility at 2 h in the series “physchem” was > 100 µM.

For the molecule `COC(=O)C1=C(C)NC(C)=C(C(=O)OCCN(C)Cc2ccccc2)C1c1cccc([N+](=O)[O-])c1` (stereo unspecified) [NICARDIPINE], the solubility (kinetic) at 2 h in “physchem” was 10 to 30 µM (≈ 4.8 to 14.4 µg/mL).

Consider `Cc1cn([C@H]2C=C[C@@H](CO)O2)c(=O)[nH]c1=O` [STAVUDINE], for which the IC50 in series [1] is 400 nM; in series [5] it was 4060 nM; in series [6] it was “Not Active”; in series [7] it was 450 nM. In [2], the half-maximal cytotoxic concentration (CC50) is 313000 nM. Also, the selectivity ratio in [3] turned out to be 782; in series [4], 695. For the same molecule, the kinetic solubility at 2 h in “physchem” is > 100 µM.
